Results published in ChEMBL document CHEMBL5252514, “Conopeptide-Derived κ-Opioid Agonists (Conorphins): Potent, Selective, and Metabolic Stable Dynorphin A Mimetics with Antinociceptive Properties” (J Med Chem, 2016).
The source made the active and inactive calls. The rule behind the calls is not given here. Where a SMILES comes first, the peptide text is derived from it.

Assays:
[1] = biological target: T1, Kappa-type opioid receptor (Homo sapiens, UniProt P41145); assay: Displacement of [3H]U69593 from human kappa opioid receptor expressed in CHO-K1 cells incubated for 1 hr by 1450 microbeta scintillation counter analysis; assay type: cell-based
Summary of the method: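 Membranes from transiently KOR-transfected CHO-K1 cells (~2 µg/well) used in SPA with 3H-U69,593 (1 nM). Competitor ranged 1 pM–10 µM in 50 mM Tris-HCl pH 7.4, 5 mM MgCl2, 0.1% BSA. Incubated 1 h at room temperature with shaking. Nonspecific binding defined with 10 µM dynorphin A. Sigmoidal dose-response fit; at least three independent experiments in triplicate.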

Homo sapiens [2] = organism: Homo sapiens; assay: Selectivity ratio, ratio of Ki for human KOR to Ki for human DOR
[3] = biological target: T1, Kappa-type opioid receptor; assay: Agonist activity at human kappa opioid receptor expressed in CHO-K1 cells assessed as inhibition of forskolin-stimulated cAMP production incubated for 30 mins by LANCE cAMP assay; assay type: cell-based
Summary of the method: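 Transiently KOR-transfected CHO-K1 cells taken 24 h post-transfection, 3,000 cells/well in HBSS stimulation buffer (0.1% BSA, 0.5 mM IBMX, 5 mM HEPES, pH 7.4). Forskolin (1 µM final) and ligand added, then 30 min at RT. LANCE Eu-cAMP tracer/anti-cAMP TR-FRET read after 1 h at RT. Sigmoidal dose-response fit.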

Homo sapiens [4] = organism: Homo sapiens; assay: Selectivity ratio, ratio of Ki for human KOR to Ki for human NOP
[5] = biological target: T1, Kappa-type opioid receptor; assay: Agonist activity at human kappa opioid receptor expressed in CHO-K1 cells assessed as ERK phosphorylation incubated for 2 hrs by Alphascreen surefire method; assay type: cell-based
Summary of the method: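 CHO-K1 cells transiently transfected with KOR plasmid, harvested 24 h later, plated at 50,000 cells/well and settled 24 h, then serum-starved 12 h. Ligands in serum-free medium applied 10 min at room temperature. Lysates read by AlphaScreen SureFire phospho-ERK1/2 after 2 h at 37 °C. Curves fitted by sigmoidal dose-response.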

[6] = Metabolic stability in Wistar rat plasma assessed as half life by HPLC analysis; assay type: ADME, cell-free
Summary of the method: (§1)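 Peptide at 1 mg/mL in sterile PBS pH 7.4 was mixed 1:1 with thawed, centrifuged Wistar rat plasma supernatant and incubated at 37°C in triplicate. Samples at 0, 1, 2, 3, 4, 6 and 24 h were quenched with acetonitrile and then 2% TFA/water, and analysed by HPLC with inline electrospray MS.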

Homo sapiens [7] = organism: Homo sapiens; assay: Selectivity ratio, ratio of Ki for human KOR to Ki for human MOR
[8] = Metabolic stability in Wistar rat plasma assessed as UrrQ[CHA]CC formation by measuring relative abundance measuring after 120 mins by HPLC analysis relative to control; assay type: ADME, cell-free; conditions: 2 h; summary of the method: as §1
[9] = Metabolic stability in Wistar rat plasma assessed as UrrQ[CHA] formation by measuring relative abundance measuring after 120 mins by HPLC analysis relative to control; assay type: ADME, cell-free; conditions: 2 h; summary of the method: as §1
[10] = Metabolic stability in Wistar rat plasma assessed as UrrQ[CHA][PEN]C formation by measuring relative abundance measuring after 3600 mins by HPLC analysis relative to control; assay type: ADME, cell-free; conditions: 60 h
[11] = Metabolic stability in Wistar rat plasma assessed as compound remaining measured after 24 hrs by HPLC analysis; assay type: ADME, cell-free; conditions: read-out: Stability; summary of the method: as §1
[12] = Metabolic stability in Wistar rat plasma assessed as BzPrrQ[CHA]CC formation by measuring relative abundance measuring after 360 mins by HPLC analysis relative to control; assay type: ADME, cell-free; conditions: 6 h; summary of the method: as §1
Mus musculus [13] = assay: Antinociceptive activity against C57BL/6 mouse assessed as inhibition of colonic nociceptor mechanosensitivity at 1 to 1000 nM, administered topically on colon mucosal surface for 28 days; assay type: functional, organism-based; conditions: dose 1-1000 nM, time 28.0 day
Summary of the method: (§2)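 Ex vivo single-unit extracellular recording of splanchnic colonic afferents from healthy C57BL/6 mice or CVH mice (28 days after TNBS, inflammation resolved). Baseline mechanosensitivity was measured with a 2 g von Frey probe applied 3 s to the receptive field, repeated 3–4 times 10 s apart. KOR agonist was applied to the mucosal surface for 5 min per concentration inside a small metal ring, then mechanosensitivity was re-tested.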

Mus musculus [14] = assay: Antinociceptive activity against C57BL/6 mouse model of TNBS induced chronic visceral hypersensitivity assessed as inhibition of colonic nociceptor mechanosensitivity at 1000 nM, administered topically on colon mucosal surface for 28 days; assay type: functional, organism-based; conditions: time 28.0 day; summary of the method: as §2
Mus musculus [15] = assay: Antinociceptive activity against C57BL/6 mouse model of TNBS induced chronic visceral hypersensitivity assessed as inhibition of colonic nociceptor mechanosensitivity at 1000 nM, administered topically on colon mucosal surface for 28 days in presence of norbinaltorphimine; assay type: functional, organism-based; conditions: time 28.0 day; summary of the method: as §2
[16] = Metabolic stability in Wistar rat plasma assessed as BzPrrQ[CHA][PEN]C formation by measuring relative abundance measuring after 3600 mins by HPLC analysis relative to control; assay type: ADME, cell-free; conditions: 60 h
[17] = Metabolic stability in Wistar rat plasma assessed as URR formation by measuring relative abundance measuring after 60 mins by HPLC analysis relative to control; assay type: ADME, cell-free; conditions: 1 h; summary of the method: as §1
[18] = Metabolic stability in Wistar rat plasma assessed as Q[CHA]CC formation by measuring relative abundance measuring after 60 mins by HPLC analysis relative to control; assay type: ADME, cell-free; conditions: 1 h; summary of the method: as §1
[19] = Metabolic stability in Wistar rat plasma assessed as URRQ[CHA] formation by measuring relative abundance measuring after 60 mins by HPLC analysis relative to control; assay type: ADME, cell-free; conditions: 1 h; summary of the method: as §1

T1 sequence (P41145 whole entry): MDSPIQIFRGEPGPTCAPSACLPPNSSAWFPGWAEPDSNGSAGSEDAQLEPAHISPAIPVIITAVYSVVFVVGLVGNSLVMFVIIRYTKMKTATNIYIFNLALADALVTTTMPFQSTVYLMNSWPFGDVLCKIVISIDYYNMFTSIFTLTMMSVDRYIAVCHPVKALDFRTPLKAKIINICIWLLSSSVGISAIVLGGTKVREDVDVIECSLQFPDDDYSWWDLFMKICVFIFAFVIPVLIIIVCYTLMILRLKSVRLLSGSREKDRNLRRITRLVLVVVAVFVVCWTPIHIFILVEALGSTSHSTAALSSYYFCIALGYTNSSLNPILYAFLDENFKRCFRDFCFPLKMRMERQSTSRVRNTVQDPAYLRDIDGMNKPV

SMILES	Ki [1]	Ratio Ki (Homo sapiens [2])	EC50 [3]	Ratio Ki (Homo sapiens [4])	EC50 [5]	half-life [6]	Ratio Ki (Homo sapiens [7])	other results
CC[C@H](C)[C@H](NC(=O)[C@H](CCC(N)=O)NC(=O)[C@H](CCCNC(=N)N)NC(=O)[C@H](CCCNC(=N)N)NC(=O)[C@@H]1CCC(=O)N1)C(=O)N[C@H]1CSSC[C@@H](C(N)=O)NC1=O (HELM PEPTIDE1{[Glp].R.R.Q.I.C.C.[am]}$PEPTIDE1,PEPTIDE1,6:R3-7:R3$$$V2.0)	0.191 µM	> 250	0.0019 µM	> 250	7.49 µM	3 h	> 250	–
N=C(N)NCCC[C@@H](NC(=O)[C@@H](CCCNC(=N)N)NC(=O)[C@@H]1CCCN1C(=O)c1ccccc1)C(=O)N[C@@H](CCC(N)=O)C(=O)N[C@H](C(=O)N[C@H]1CSSC[C@@H](C(N)=O)NC1=O)C1CCCCC1	0.00048 µM	> 125000	0.00039 µM	> 125000	0.00062 µM	20 h	> 125000	–
N=C(N)NCCC[C@@H](NC(=O)[C@@H]1CCC(=O)N1)C(=O)N[C@H](CCCNC(=N)N)C(=O)N[C@@H](CCC(N)=O)C(=O)N[C@@H](CC1CCCCC1)C(=O)N[C@H]1CSSC[C@@H](C(N)=O)NC1=O	0.0039 µM	> 10000	0.0126 µM	> 10000	1.1 µM	6 h	> 10000	Activity [8]: 1; Activity [9]: 0.1
CC1(C)SSC[C@@H](C(N)=O)NC(=O)[C@H]1NC(=O)[C@H](CC1CCCCC1)NC(=O)[C@H](CCC(N)=O)NC(=O)[C@@H](CCCNC(=N)N)NC(=O)[C@@H](CCCNC(=N)N)NC(=O)[C@@H]1CCC(=O)N1	0.0013 µM	> 1200	0.0105 µM	> 25000	0.45 µM	–	> 39000	Activity [10]: 1; remaining at 24 h [11]: 100%
CC[C@H](C)[C@H](NC(=O)[C@H](CCC(N)=O)NC(=O)[C@H](CCCNC(=N)N)NC(=O)[C@H](CCCNC(=N)N)NC(=O)[C@@H]1CSSC[C@H](NC(=O)[C@@H]2CCC(=O)N2)C(=O)N1)C(=O)N[C@H]1CSSC[C@@H](C(N)=O)NC1=O (HELM PEPTIDE1{[Glp].C.C.R.R.Q.I.C.C.[am]}$PEPTIDE1,PEPTIDE1,2:R3-3:R3|PEPTIDE1,PEPTIDE1,8:R3-9:R3$$$V2.0)	0.0675 µM	> 630	0.0115 µM	> 630	5.86 µM	0.25 h	> 630	–
N=C(N)NCCC[C@@H](NC(=O)[C@@H](CCCNC(=N)N)NC(=O)[C@@H]1CCCN1C(=O)c1ccccc1)C(=O)N[C@@H](CCC(N)=O)C(=O)N[C@@H](CC1CCCCC1)C(=O)N[C@H]1CSSC[C@@H](C(N)=O)NC1=O	0.00025 µM	> 250000	0.00041 µM	> 45000	0.00036 µM	4 h	> 250000	Activity [12]: 1; inhibition (Mus musculus [13]): inactive; inhibition (Mus musculus [14]): Dose-Dependent Effect; inhibition (Mus musculus [15]): inactive
CC[C@H](C)[C@H](NC(=O)[C@H](CCC(N)=O)NC(=O)[C@H](CCCNC(=N)N)NC(=O)[C@H](CCCNC(=N)N)NC(=O)[C@@H]1CSSC[C@H](NC(=O)[C@@H](N)CC(N)=O)C(=O)N1)C(=O)N[C@H]1CSSC[C@@H](C(N)=O)NC1=O (HELM PEPTIDE1{N.C.C.R.R.Q.I.C.C.[am]}$PEPTIDE1,PEPTIDE1,2:R3-3:R3|PEPTIDE1,PEPTIDE1,8:R3-9:R3$$$V2.0)	0.08 µM	> 630	9.45 µM	> 630	9.85 µM	0.25 h	> 630	–
CC1(C)SSC[C@@H](C(N)=O)NC(=O)[C@H]1NC(=O)[C@H](CC1CCCCC1)NC(=O)[C@H](CCC(N)=O)NC(=O)[C@@H](CCCNC(=N)N)NC(=O)[C@@H](CCCNC(=N)N)NC(=O)[C@@H]1CCCN1C(=O)c1ccccc1	1.14 µM	–	–	–	–	–	–	Activity [16]: 1; remaining at 24 h [11]: 95%
N=C(N)NCCC[C@H](NC(=O)[C@@H]1CCC(=O)N1)C(=O)N[C@@H](CCCNC(=N)N)C(=O)N[C@@H](CCC(N)=O)C(=O)N[C@@H](CC1CCCCC1)C(=O)N[C@H]1CSSC[C@@H](C(N)=O)NC1=O	0.0067 µM	> 10000	0.0152 µM	> 10000	1.58 µM	1.5 h	> 10000	Activity [17]: 0.01; Activity [18]: 0.01; Activity [19]: 0.1
N=C(N)NCCC[C@@H](NC(=O)[C@@H]1CCC(=O)N1)C(=O)N[C@H](CCCNC(=N)N)C(=O)N[C@@H](CCC(N)=O)C(=O)N[C@@H](CC1CCCCC1)C(=O)N[C@H]1C[Se]SC[C@@H](C(N)=O)NC1=O	0.0078 µM	–	–	–	–	6 h	–	–
N=C(N)NCCC[C@H](NC(=O)[C@H](CCCNC(=N)N)NC(=O)[C@@H]1CSSC[C@H](NC(=O)[C@@H](N)CC(N)=O)C(=O)N1)C(=O)N[C@@H](CCC(N)=O)C(=O)N[C@@H](Cc1cccc2ccccc12)C(=O)N[C@H]1CSSC[C@@H](C(N)=O)NC1=O (HELM PEPTIDE1{N.C.C.R.R.Q.[O=C([C@H](Cc1cccc2ccccc12)N[*:1])[*:2]].C.C.[am]}$PEPTIDE1,PEPTIDE1,2:R3-3:R3|PEPTIDE1,PEPTIDE1,8:R3-9:R3$$$V2.0)	0.0029 µM	–	–	–	–	< 0.25 h	–	–
COc1ccc(C(=O)N2CCC[C@H]2C(=O)N[C@H](CCCNC(=N)N)C(=O)N[C@H](CCCNC(=N)N)C(=O)N[C@@H](CCC(N)=O)C(=O)N[C@@H](CS)C(=O)N[C@@H](CC2CCCCC2)C(=O)N[C@H]2CSSC[C@@H](C(N)=O)NC2=O)cc1	0.00059 µM	–	–	–	–	2 h	–	–
N=C(N)NCCC[C@@H](NC(=O)[C@@H](CCCNC(=N)N)NC(=O)[C@@H]1CCCN1C(=O)c1ccc2ccccc2c1)C(=O)N[C@@H](CCC(N)=O)C(=O)N[C@@H](CC1CCCCC1)C(=O)N[C@H]1CSSC[C@@H](C(=O)O)NC1=O	0.229 µM	–	–	–	–	0.5 h	–	–
